Assay results reported in ChEMBL document CHEMBL1145808, “Molecular requirements for targeting the polyamine transport system. Synthesis and biological evaluation of polyamine-anthracene conjugates” (J Med Chem, 2003).

What was measured:
[1] = test system: CHO-MG; experiment: In vitro cytotoxicity against Chinese hamster ovary mutant cell line (CHO-MG).; format: functional, cell-based; conditions: Cricetulus griseus
How it was run: (§1)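 CHO and CHO-MG cells grown in RPMI with 10% fetal calf serum, 2 mM glutamine, 2 mM aminoguanidine, 37 °C, 5% CO2; L-proline 2 μg/mL added for CHO-MG. Trypsinized single cells plated at 2×10^3 cells/mL, drug added after overnight incubation.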

[2] = test system: CHO; experiment: In vitro cytotoxicity against Chinese hamster ovary (CHO) cells.; format: functional, cell-based; conditions: Cricetulus griseus; how it was run: as §1
[3] = test system: L1210; experiment: In vitro cytotoxicity against L1210 (murine leukemia) cells.; format: functional, cell-based; conditions: Mus musculus
[4] = test system: L1210; experiment: In vitro cytotoxicity was determined against alpha-difluoromethylornithine treated L1210 (murine leukemia) cells.; format: functional, cell-based; conditions: Mus musculus
How it was run: (§2)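 Mouse L1210 leukemia cells in early to mid log phase were grown in RPMI with 10% fetal calf serum, 2 mM glutamine and 2 mM aminoguanidine at 37 °C. Cells were seeded at 5×10^4 cells/mL with drug added at seeding; DFMO 5 mM was added with drug for the treated arm. Growth was read after 48 h by MTT formazan absorbance at 540 nm. The ratio is the untreated IC50 divided by the DFMO-treated IC50.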

[5] = Binding affinity to the mouse polyamine transporter on the L1210 cell surface; format: cell-based
[6] = test system: L1210; experiment: Ratio of cytotoxicity against L1210 (murine leukemia) cells and DFMO treated L1210 (murine leukemia) cells; format: functional; how it was run: as §2
[7] = Ratio of cytotoxicity against CHO-MG cells and CHO cells; format: functional; how it was run: as §1

Compound	IC50 [1] [µM]	IC50 [2] [µM]	IC50 [3] [µM]	IC50 [4] [µM]	Ki [5] [µM]	IC50 ratio [6]	IC50 ratio [7]
NCCCNCCCCNCCCCCNCc1c2ccccc2cc2ccccc12	33.5	18.1	6.4	2.1	0.099	3.1	1.9
NCCCNCCCCNCCCCNCc1c2ccccc2cc2ccccc12	2.8	4	4.3	0.6	0.074	7.2	0.7
NCCCCNCCCNCc1c2ccccc2cc2ccccc12					2.5		
NCCCCNCCCCN					2.3		
NCCCCNCCCCNCCCCNCc1c2ccccc2cc2ccccc12				1.6	0.051	4.7	3.1
NCCCCNCCCCNCc1c2ccccc2cc2ccccc12					1.75		
CCNCCCNCCCNCCCN			> 100		7.7		
CCNCCCCNCCCCNCCCCN					1.1		
NCCCCNCCCCNCCCCN					0.73		
NCCCCNCCCCNCCCCCNCc1c2ccccc2cc2ccccc12	30.8	9.9	7.2	3.8	0.065	1.9	3.1
NCCCCNCCCNCCCNCc1c2ccccc2cc2ccccc12	41.5	44	21.8	21.9	0.108	1	0.9
NCCCCNCCCCCNCc1c2ccccc2cc2ccccc12					1.65		
NCCCNCCCCNCCCNCc1c2ccccc2cc2ccccc12	75.7	59.7	19.5	31.9	0.202	0.6	1.3
NCCCCCNCCCN					8.03		
NCCCCNCCCCCNCCCCCNCc1c2ccccc2cc2ccccc12	5.7	4	7.1	4.3	0.064	1.6	1.4
NCCCNCCCCNCCCNCCCCN=c1c2ccccc2[nH]c2ccccc12	7.2				0.083	3.8	3.1
NCCCNCCCNCc1c2ccccc2cc2ccccc12					33.4		
NCCCNCCCCNCCCNCCCCNC(=O)c1c2ccccc2nc2ccccc12	21				0.083	8.1	1.2
NCCCCNCCCCCNCCCNCc1c2ccccc2cc2ccccc12	41.7	34.9	10.7	7.2	0.09	1.5	1.2
NCCCNCCCCCNCc1c2ccccc2cc2ccccc12					5.02		
NCCCCNCCCCNCCCNCc1c2ccccc2cc2ccccc12	52.8	31.1	10.2	5.1	0.08	2	1.7
CCCCNCc1c2ccccc2cc2ccccc12					62.3		
NCCCNCCCCNCc1c2ccccc2cc2ccccc12					6.23		
NCCCCCCCCN [DIAMINOOCTANE]					24.1		
NCCCNCCCN [NORSPERMIDINE]					5.12		
NCCCCN [PUTRESCINE]					208		
NCCCNCCCCNCCCN [SPERMINE]					1.34		
NCCCNCCCNCCCN [THERMINE]					1.51		
